PRMT1 inh = blocks human protein arginine methyltransferase 1; 1.3% of 370,000 active; Q99873; AID 652257; inhibition, % at 2.79 µM; recombinant PRMT1, activity-based probe fluorescence polarization;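 active means inhibition above about 21% made by adding two undisclosed values, limit read from the data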
TCR-CD3 inh = human TCR-CD3 binding inhibition. AID 651800. 0.37% of 360,000 active. TAMRA-labeled TCR probe fluorescence, biochemical. inhibition, % at 9.4 µM; in the data active means inhibition above about 19%;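 further: recombinant mutant TCR 2C K166C tagged with TAMRA read by polarization; 0% = receptor in buffer alone and 100% = receptor with positive control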
SIAE primary = human SIAE inhibition, primary screen. inhibition, % at 9.66 µM. Q9HAT2. 0.69% of 370,000 active. SIAE FP-Rh probe binding, fluorescence polarization. AID 1053197;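 active means inhibition above a cutoff: mean of compounds within the control limits plus 3 SD of those, cut at about 17% in these data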;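 further: 0% = plate median of compound wells and 100% = probe without SIAE protein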
HTRA1 inhibitor = inhibitors of human serine peptidase HTRA1 | 0.5% of 340,000 active | inhibition, % at 5.96 µM | Q92743 | recombinant HTRA1, FP-rhodamine activity-based probe, fluorescence polarization | AID 504803; in the data active means inhibition above about 36%;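 further: 0% = enzyme with DMSO and 100% = wells lacking enzyme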
Target sequence (Q92743 whole entry, looked up): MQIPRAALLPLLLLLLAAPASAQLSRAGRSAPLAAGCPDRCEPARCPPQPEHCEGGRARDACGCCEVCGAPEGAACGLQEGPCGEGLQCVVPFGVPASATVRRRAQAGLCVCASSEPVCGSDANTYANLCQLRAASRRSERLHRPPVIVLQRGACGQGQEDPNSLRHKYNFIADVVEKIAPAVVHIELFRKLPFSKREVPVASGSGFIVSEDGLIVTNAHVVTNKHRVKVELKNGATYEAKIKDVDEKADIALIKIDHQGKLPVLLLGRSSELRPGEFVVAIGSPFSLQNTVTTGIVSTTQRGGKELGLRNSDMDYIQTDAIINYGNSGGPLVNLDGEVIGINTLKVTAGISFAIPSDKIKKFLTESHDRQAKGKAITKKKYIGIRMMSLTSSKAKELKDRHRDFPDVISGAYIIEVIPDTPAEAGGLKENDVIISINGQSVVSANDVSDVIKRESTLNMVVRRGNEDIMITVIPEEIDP
PAD4 inh = blocks human protein arginine deiminase 4. Q9UM07. recombinant PAD4, RCA probe fluorescence polarization. inhibition, % at 6.36 µM. 0.41% of 330,000 active. AID 485272;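 active means percent inhibition above a cutoff equal to the mean of all tested compounds plus 3 SD, cut at about 15% in these data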;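 further: 0% = PAD4 with RCA probe and DMSO and 100% = probe without PAD4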
mABHD4 FP = inhibits mouse alpha/beta hydrolase domain 4. inhibition, % at 8.92 µM. Q8VD66. purified mABHD4, FP-Rh probe fluorescence polarization. AID 720543. 0.54% of 370,000 active;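 active means inhibition exceeding the mean over every tested compound plus 3 SD, cut at about 30% in these data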;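 further: 0% = plate median of compound wells and 100% = S159A mutant with DMSO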
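Assay system: Wild-type mouse ABHD4 protein | Medium: HEPES pH 7.0 buffer, 150 mM NaCl, 0.01% Pluronic F-127 | Incubation: Enzyme–compound pre-incubation 45 min, then probe 60 min, both 25 °C | Technique: Fluorescence polarization with parallel and perpendicular emission, 525/598 nm | Evaluation: % inhibition of FP-Rh probe binding versus controls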
PRMT1 confirm = confirmation of human PRMT1 inhibitors; shares compounds with PRMT1 inh; recombinant His-PRMT1, activity-based probe fluorescence polarization; inhibition, % at 2.79 µM; 42% of 3,300 active;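 active means mean inhibition across replicates above the hit cutoff derived for the earlier primary screen, cut at about 22% in these data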
ABHD4 confirm = ABHD4 (mouse) inhibition, FP confirmation; shares compounds with mABHD4 FP; purified mABHD4, FP-Rh probe fluorescence polarization; inhibition, % at 8.92 µM; 55% of 1,800 active;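 active means mean inhibition across replicates above the hit cutoff set in the primary screen, cut at about 30% in these data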;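 further: 0% = wild-type ABHD4 with DMSO and 100% = catalytically dead S159A mutant with DMSO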
SIAE confirm = human SIAE inhibition, confirmation; AID 1117263; SIAE FP-Rh activity-based probe, fluorescence polarization; shares compounds with SIAE primary; 13% of 2,300 active; inhibition, % at 9.66 µM;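 active means mean inhibition of the replicates above the hit cutoff set in the primary screen, cut at about 17% in these data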;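 further: 0% = SIAE with DMSO and probe and 100% = probe without SIAE; inhibitors lower polarization as more probe stays unbound to SIAE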
* hit, by the source's call; . = no result shown. Most compounds without a hit are left out; they make up all but 2.9% or so of the library.

SMILES | PRMT1 inh | TCR-CD3 inh | SIAE primary | HTRA1 inhibitor | PAD4 inh | mABHD4 FP | PRMT1 confirm | ABHD4 confirm | SIAE confirm
CCOC(=O)Cn1cc(CN2CCS(=O)(=O)N(Cc3ccc(Cl)cc3)C(C(=O)OC)C2)nn1 (centres undefined) | -1 | . | 1 | . | . | 2 | . | . | .
COc1cc(-c2cc(C(=O)Nc3cccc(S(=O)(=O)N(C)C)c3)c3ccccc3n2)cc(OC)c1OC | -3 | 0 | 0 | -9 | 2 | -3 | . | . | .
N#Cc1ccc(N=c2ssnc2Cl)cc1 | 91* | 1 | 22* | 7 | 0 | 7 | 97* | . | 17*
Cc1ccc(C(=O)/C=C/c2ccc(-c3ccccc3[N+](=O)[O-])o2)cc1 | 34* | -8 | -2 | 13 | -11 | 36* | -3 | -3 | .
CC(=O)OCCCNc1cc(SCc2ccco2)c2nonc2c1[N+](=O)[O-] | 54* | 13 | 13 | 8 | -2 | 49* | 14 | 11 | .
O=C(NCc1ccccc1)[C@@H]1CCCN1C(=O)[C@H]1CCCN1C(=O)c1ccc(F)c(F)c1 | -2 | 4 | 9 | . | . | 6 | . | . | .
COc1cc(OC)cc(C(=O)NCc2ccc3c(c2)cc(C)n3C)c1 | 9 | -5 | 1 | 1 | 5 | -5 | . | . | .
CC(/C=N/Nc1nc2ccccc2[nH]1)=C\c1ccccc1 | 4 | -3 | 11 | 13 | -1 | 42* | . | 44* | .
CCN(CC)C(=O)Cn1ncc2c1-c1ccccc1OC2 | 2 | -7 | -2 | 7 | 5 | -5 | . | . | .
O=C1C(CSCc2ccccc2)NC(=S)N1c1ccccc1 (centres undefined) | 27* | -2 | 100* | . | -3 | -2 | 68* | . | -83
Nc1c(C(=O)Nc2ccccc2)sc2nc(-c3ccco3)ccc12 | 52* | 6 | 30* | -7 | -4 | 8 | 40* | . | 5
CN(C)CCNc1ccc(CO)c2sc3ccc(O)cc3c(=O)c12 | 4 | -2 | 8 | 4 | . | 4 | . | . | .
CCCc1ccc(-c2cc(NC(=O)Cc3c[nH]c4ccccc34)ccc2Nc2cccnc2)cc1 | 0 | 9 | 11 | . | . | 42* | . | 39* | .
CNC(=O)CSc1nc2c([nH]c3ccccc32)c(=O)n1CCOC | 3 | -4 | -1 | 3 | -6 | 3 | . | . | .
O=c1c2cn[nH]c2[nH]c(=S)n1-c1ccccc1 | 8 | -6 | 3 | 6 | 4 | 12 | . | . | .
Nn1cc(-c2ccccc2)nc1SCC(=O)NCC1CCCO1 (centres undefined) | -1 | 6 | 2 | -6 | 1 | -1 | . | . | .
O=C1S/C(=C\C=C\c2ccco2)C(=O)N1c1ccccc1 | 40* | -2 | 21* | 9 | -7 | 14 | 9 | . | 3
O=C(CSc1ccc(-c2ccco2)nn1)c1cccc([N+](=O)[O-])c1 | 31* | 16 | 11 | 18 | 0 | 31* | 4 | 0 | .
CCOC(=O)N1CCN(C(=O)C[C@@H]2C(=O)N3CCCC4=C3[C@@]2(C(=O)OCC)CCC4)CC1 | -2 | . | -6 | . | . | 0 | . | . | .
Cc1cc[n+](-c2[nH]c(=O)sc2/C=N/NC([S-])=Nc2ccccc2)cc1C | 56* | 12 | 19* | 22 | 1 | 31* | 26* | 28 | 3
CCn1c(SCc2ccc(C(C)(C)C)cc2)nnc1-c1ccc(C(C)(C)C)cc1 | 1 | . | 2 | . | . | 0 | . | . | .
NNc1nc2sc3c(c2c(=O)[nH]1)CCc1ccccc1-3 | 61* | 8 | 13 | 23 | -5 | 58* | 5 | 12 | .
Cc1ccc(NC(=S)NNc2ccc([N+](=O)[O-])cc2S(=O)(=O)Nc2ccccc2C(=O)O)cc1C | 27* | 6 | 14 | 15 | 1 | 46* | 39* | 85* | .
CCN(CC)S(=O)(=O)c1ccc(C)c(C(=O)Oc2cccc(-c3cnc4ccccc4n3)c2)c1 | -1 | 1 | -3 | -3 | 0 | 0 | . | . | .
NS(=O)(=O)c1ccc(-c2ccc(/C=C3\NC(=S)NC3=O)o2)cc1 | 53* | 7 | 9 | 11 | -5 | 39* | 27* | 20 | .
SMILES | PRMT1 inh | TCR-CD3 inh | SIAE primary | HTRA1 inhibitor | PAD4 inh | mABHD4 FP | PRMT1 confirm | ABHD4 confirm | SIAE confirm
O=C(O)CCC(=O)Nc1ccc(N2CCCCCC2)cc1 | 31* | -5 | 4 | 8 | 2 | 32* | 1 | 12 | .
CC(C)CN1C(=O)[C@]2(CC(=O)N(C)C2c2ccccc2)c2cc(-n3cc(C4=CCCCC4)nn3)ccc21 (some centres undefined) | 0 | . | 5 | . | . | 4 | . | . | .
CC(C)(C)C(=O)/C=C/Nc1ccccc1O | 26* | -1 | 3 | 8 | -6 | 30* | 8 | 1 | .
Nc1ccc(O)cc1C(=O)OCC(=O)c1ccc(C2CCCCC2)cc1 | 29* | 3 | 13 | 29 | -8 | 53* | -1 | 39* | .
C=C[C@]1(C)C=C2C(=O)[C@@]3(O)OC(=O)[C@@]4(CCCC(C)(C)[C@H]34)[C@@]2(O)CC1 | 61* | -8 | 10 | . | . | 52* | 6 | 3 | .
Cc1ccc(C)c(N=Nc2nc3ccccc3n2C)c1 | 3 | 5 | 9 | 11 | 3 | 13 | . | . | .
COC(=O)C1=C(O)/C(=C\c2ccc(CNS(=O)(=O)c3ccccc3)o2)N=C1C | 39* | 17 | 15 | 8 | 2 | 32* | 16 | 15 | .
COC(CNC(=O)[C@H](Cc1ccccc1)NCC(=O)NC1CCCCC1)OC | -1 | . | 4 | . | . | 2 | . | . | .
COCCN(C(=O)c1cc(-c2ccco2)nc2ccccc12)c1c(N)n(Cc2ccccc2)c(=O)[nH]c1=O | 83* | 10 | 42* | 10 | -1 | 23 | 9 | . | 2
COC(=O)[C@]12C[C@H](CC(=O)N3CCN(C(=O)c4ccco4)CC3)C(=O)N(Cc3ccc(Cl)cc3Cl)C1=C[C@H](C1CCCC1)O[C@@H]2C | 3 | . | -5 | . | . | -5 | . | . | .
CCOc1ccc(NC(=O)NNC(=O)COc2ccc3ccccc3c2)cc1 | -2 | -5 | -2 | 1 | -2 | 3 | . | . | .
O=C1CC(SCCO)C(=O)N1c1ccccc1 (centres undefined) | 2 | 3 | 2 | 1 | 2 | 2 | . | . | .
CC(C)CNS(=O)(=O)CC1NCc2cc3c(cc21)OCO3 (centres undefined) | 5 | . | 2 | . | . | 3 | . | . | .
COCc1cc(N2CCN(C(=O)OC(C)(C)C)C[C@@H]2C)ccc1N1CC[C@@H](O)C1 | 50* | 12 | 15 | . | . | 32* | 9 | 25 | .
CC1OC2CC(=O)OC2C2=C1C(=O)c1c(O)cccc1C2=O (centres undefined) | 90* | 8 | 13 | . | . | 38* | 73* | 35* | .

Source: PubChem BioAssay (The Scripps Research Institute Molecular Screening Center)
